Measurements collected from several papers.
Protocols differ between the studies behind these lines.
DYRK3: Dual specificity tyrosine-phosphorylation-regulated kinase 3 (DYRK3, Homo sapiens, UniProt O43781)
PTGS2: Prostaglandin G/H synthase 2 (PTGS2, Homo sapiens, UniProt P35354)
BRDT BD1: Bromodomain testis-specific protein, BD1 (BRDT, Homo sapiens, UniProt Q58F21)

| SMILES | target | read-out | mode | method | tested at | measurement | result |
| --- | --- | --- | --- | --- | --- | --- | --- |
| O=C(O)c1ccc2c(c1)nc(NCCc1ccccc1)c1ccncc12 | DYRK3 | enzyme activity | inhibitor | radiometric | 1 µM | remaining activity | 3% |
| O=c1cc(-c2ccc(O)cc2)oc2cc(O)cc(O)c12 | PTGS2 | enzyme activity | inhibitor |  | 0.98 µg/mL | inhibition | 28.2% |
| Cc1cnc(Nc2ccc(OCCN3CCCC3)cc2)nc1Nc1cccc(S(=O)(=O)NC(C)(C)C)c1 | CREB-binding protein (CREBBP, Homo sapiens, UniProt Q92793) | thermal stability |  | DSF | 10 µM | ΔTm | 2.06 °C |
| O=C(O)c1ccc(O)cc1 | PTGS2 | enzyme activity | inhibitor |  | 15.63 µg/mL | inhibition | 100% |
| NS(=O)(=O)c1ccc(Nc2nc(-c3ccc(F)cc3)c3ccccc3n2)cc1 | BRDT BD1 | binding |  | competition with immobilised ligand | 1 µM | remaining binding | 6% |
| COc1ccc(-c2cc(=O)c3c(O)cc(O[C@@H]4O[C@H](CO)[C@@H](O)[C@H](O)[C@H]4O)cc3o2)cc1O | PTGS2 | enzyme activity | inhibitor |  | 3.9 µg/mL | inhibition | 100% |
| O=C(O)c1ccc2c(c1)nc(Nc1cccc(F)c1)c1ncncc12 | Homeodomain-interacting protein kinase 2 (HIPK2, Homo sapiens, UniProt Q9H2X6) | enzyme activity | inhibitor | radiometric | 1 µM | remaining activity | -1% |
| Cc1cc2c(cc1N1C(=O)c3cccc4c(Cl)ccc(c34)C1=O)n(C)c(=O)n2C | BRDT BD1 | thermal stability |  | DSF | 10 µM | ΔTm | -1 °C |
| O=C(O)c1ccc2c(c1)nc(Nc1cccc(F)c1)c1ccncc12 | DYRK3 | enzyme activity | inhibitor | radiometric | 1 µM | remaining activity | 0% |
| Oc1ccc(-c2nc(-c3ccncc3)c(-c3ccc(F)cc3)[nH]2)cc1 | Transcription intermediary factor 1-beta (TRIM28, Homo sapiens, UniProt Q13263) | thermal stability |  | DSF | 10 µM | ΔTm | -0.03 °C |
